Results: ChEMBL document CHEMBL5230149, “Discovery of novel ketoxime ether derivatives with potent FXR agonistic activity, oral effectiveness and high liver/blood ratio” (Bioorg Med Chem, 2021)
The source made the active and inactive calls. The calls are words filed in the database; no cut-off is given here.

How the values were obtained:
Bile acid receptor = biological target: T1, Bile acid receptor (Homo sapiens, UniProt Q96RI1); experiment: Agonist activity at human FXR expressed in human Huh-7 cells co-transfected with FXRE-Luc reporter plasmid assessed as receptor transactivation incubated for 16 hrs by luciferase reporter gene assay; assay type: cell-based
T1 sequence (Q96RI1 whole entry): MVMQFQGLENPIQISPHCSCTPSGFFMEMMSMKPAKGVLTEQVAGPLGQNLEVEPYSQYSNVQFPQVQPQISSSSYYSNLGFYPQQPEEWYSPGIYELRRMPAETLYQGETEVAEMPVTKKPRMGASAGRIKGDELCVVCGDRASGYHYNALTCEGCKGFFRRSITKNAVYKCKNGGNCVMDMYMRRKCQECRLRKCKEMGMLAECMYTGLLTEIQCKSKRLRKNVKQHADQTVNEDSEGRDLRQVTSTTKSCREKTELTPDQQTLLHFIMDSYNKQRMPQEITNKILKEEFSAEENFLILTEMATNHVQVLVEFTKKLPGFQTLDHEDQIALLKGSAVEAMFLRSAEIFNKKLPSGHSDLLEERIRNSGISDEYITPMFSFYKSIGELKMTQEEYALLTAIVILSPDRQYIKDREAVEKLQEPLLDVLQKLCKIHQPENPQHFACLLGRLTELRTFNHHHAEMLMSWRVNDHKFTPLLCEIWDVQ

[1] = biological target: T2, Bile acid receptor (Mus musculus) (UniProt Q60641); experiment: Agonist activity at FXR in C57BL/6J mouse hepatocytes assessed as upregulation of SHP mRNA expression incubated for 24 hrs by qRT-PCR analysis; assay type: cell-based; details: Hepatocyte, filed as agonist, dose 0.4-10 µM
T2 sequence (whole entry): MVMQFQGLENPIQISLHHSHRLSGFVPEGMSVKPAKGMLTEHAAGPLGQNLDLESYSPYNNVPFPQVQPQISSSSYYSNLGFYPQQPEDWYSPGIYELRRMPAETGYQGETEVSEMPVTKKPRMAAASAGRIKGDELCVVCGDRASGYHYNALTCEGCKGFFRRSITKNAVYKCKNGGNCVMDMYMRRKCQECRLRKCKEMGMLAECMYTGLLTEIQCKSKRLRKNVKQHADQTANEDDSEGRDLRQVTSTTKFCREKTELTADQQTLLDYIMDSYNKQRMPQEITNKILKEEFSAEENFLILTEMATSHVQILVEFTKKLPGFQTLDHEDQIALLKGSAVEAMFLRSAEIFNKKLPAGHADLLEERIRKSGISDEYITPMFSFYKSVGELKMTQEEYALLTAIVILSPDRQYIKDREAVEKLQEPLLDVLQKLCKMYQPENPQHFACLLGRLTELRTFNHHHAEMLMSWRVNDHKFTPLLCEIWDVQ
Procedure, shortened: (§1)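 Hepatocytes isolated from overnight-fasted male C57BL/6J mice (8–12 weeks), allowed 4 h to adhere, then given vehicle (0.5% DMSO) or compound at 0.4, 2 and 10 μM for 24 h. TRIzol RNA extraction, then qRT-PCR with GAPDH normalization by ΔΔCt. Values are expressed as fold over vehicle (mean ± S.E.M, n = 3).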

[2] = biological target: T2, Bile acid receptor (Mus musculus); experiment: Agonist activity at FXR in C57BL/6J mouse hepatocytes assessed as upregulation of BSEP mRNA expression at 0.4 to 10 uM incubated for 24 hrs by qRT-PCR analysis; assay type: cell-based; details: Hepatocyte, filed as agonist, dose 0.4-10 µM; procedure, shortened: as §1
[3] = biological target: T2, Bile acid receptor (Mus musculus); experiment: In vivo agonist activity at FXR in C57BL/6J mouse assessed as downregulation of CYP7A1 mRNA expression in liver at 30 mg/kg, po measured after 6 hrs by qRT-PCR analysis; assay type: functional, organism-based
Procedure, shortened: (§2)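 Male C57BL/6J mice (7–8 weeks) fasted 3 h, then given a single oral dose; vehicle 0.25% CMC-Na (wt/vol). Killed 6 h post-dose; liver snap-frozen, stored at -80 °C. TRIzol RNA extraction, qRT-PCR, normalised to GAPDH by ΔΔCt. Values given as fold of vehicle group, mean ± SEM, n = 6.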

[4] = biological target: T2, Bile acid receptor (Mus musculus); experiment: In vivo agonist activity at FXR in C57BL/6J mouse assessed as downregulation of CYP8B1 mRNA expression in liver at 30 mg/kg, po measured after 6 hrs by qRT-PCR analysis; assay type: functional, organism-based; procedure, shortened: as §2

Structure (SMILES) | EC50 (Bile acid receptor) [nM] | also measured
C/C(=N\OCc1cccc(C(=O)O)c1)c1ccc(OCc2c(-c3c(Cl)cccc3Cl)noc2C2CC2)cn1 | 234 | –
C/C(=N\OCc1cccc(C(=O)O)c1)c1ccc(OCc2c(-c3c(Cl)cccc3Cl)noc2C2CC2)cc1Br | 37.2 | –
COc1cc(/C(C)=N/OCc2cc(C)cc(C(=O)O)c2)ccc1OCc1c(-c2ccccc2OC(F)(F)F)noc1C1CC1 | > 1850 | –
CC[C@H]1[C@@H](O)[C@@H]2[C@H](CC[C@]3(C)[C@@H]([C@H](C)CCC(=O)O)CC[C@@H]23)[C@@]2(C)CC[C@@H](O)C[C@@H]12 | – | Activity [1]: Dose-Dependent Effect; Activity [2]: Active; Activity [3]: Active; Activity [4]: Active
C/C(=N\OCc1ccccc1C(=O)O)c1ccc(OCc2c(-c3c(Cl)cccc3Cl)noc2C2CC2)cc1Cl | 75.4 | –
C/C(=N\OCc1cncc(C(=O)O)c1)c1ccc(OCc2c(-c3ccccc3OC(F)(F)F)noc2C2CC2)c(C)c1 | 1830 | –
C/C(=N\OCc1ccc(C(=O)O)cc1)c1ccc(OCc2c(-c3c(Cl)cccc3Cl)noc2C2CC2)cc1Cl | 134 | –
C/C(=N\OCc1cc(C(=O)O)ccc1C#N)c1ccc(OCc2c(-c3ccccc3OC(F)(F)F)noc2C2CC2)c(F)c1 | 347 | –
C/C(=N\OCc1cc(C)cc(C(=O)O)c1)c1ccc(OCc2c(-c3ccccc3OC(F)(F)F)noc2C2CC2)cc1Cl | 158 | –
C/C(=N\OCc1cc(C)cc(C(=O)O)c1)c1ccc(OCc2c(-c3ccccc3OC(F)(F)F)noc2C2CC2)c(C)c1 | 523 | –
C/C(=N\OCc1ccc(C(=O)O)o1)c1ccc(OCc2c(-c3c(Cl)cccc3Cl)noc2C2CC2)cc1Cl | 49.7 | –
